Experimental findings from ChEMBL document CHEMBL1140735, “Structure-activity relationships of C6-uridine derivatives targeting plasmodia orotidine monophosphate decarboxylase” (J Med Chem, 2008) are described below.

A value given as a limit tells only on which side of the number the result lay.

For one series, the system named is CHO. Briefly: Cytotoxicity against CHO cells. To be noted: Cricetulus griseus. It is filed as cell-based. In a few lines: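 CHO cells in RPMI 1640 with 10% fetal calf serum, 25 mM HEPES and gentamicin were grown to 50% confluency. Compounds from 10 mg/mL DMSO stocks were added as a serial dilution series, with DMSO-only controls. After 48 h, MTT was added for 1 h and formazan dissolved in DMSO. Absorbance at 650 nm; IC50 by nonlinear regression of dose–response.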

Series [1] has as its system Plasmodium falciparum. Briefly: Antimalarial activity against Plasmodium falciparum 3D7. The format is functional, organism-based. In a few lines:
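Parasites grown in human O+ erythrocytes in RPMI 1640 with 10% human serum and 50 µM hypoxanthine. Compounds from 10 mg/mL DMSO stocks were serially 2-fold diluted and added to culture at 2% hematocrit and 2% parasitemia. Incubation was 48 h at 37 °C under 95% N2/3% CO2/2% O2.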

The nature of series [2]: Inhibition of Plasmodium vivax ODCase. In a few lines:
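Calorimetric assay of P. vivax ODCase: enzyme (50 or 70 nM) was mixed with inhibitor (40–250 µM) in 50 mM Tris with 1 mM DTT, and activity was started by a single OMP injection to a final 12 µM. Competitive Ki was determined. For time-dependent inactivation, 50 µM enzyme was incubated at 25 °C in Tris pH 8.0 with 37.5–75 mM inhibitor for 1–48 h, then diluted 1000-fold and assayed.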

Series [3] is described as follows: Inhibition of Plasmodium falciparum ODCase.
Series [4] can be described thus: Stability assessed as half life of hydrolysis. The format is physicochemical.
Series [5] deals with Methanothermobacter thermautotrophicus.
A short description of series [6]: Inhibition of Methanobacterium thermoautotrophicum ODCase. The arrangement: species or system Methanothermobacter thermautotrophicus.
Series [7] has as its system Plasmodium falciparum.

On to `O=c1cc(I)n([C@@H]2O[C@H](CO)[C@@H](O)[C@H]2O)c(=O)[nH]1`, for which the IC50 came to 366 µM with CHO and 6.2 µM in the series with Plasmodium falciparum [1].
The corresponding values for `N#Cc1cc(=O)[nH]c(=O)n1[C@@H]1O[C@H](CO)[C@@H](O)[C@H]1O` are over 1500 µM and 446 µM.
Take `Cc1cc(=O)[nH]c(=O)n1[C@@H]1O[C@H](COP(=O)(O)O)[C@@H](O)[C@H]1O`: the Ki stood at 22.4 µM in series [2] and 34.1 µM in series [3].
For `N#Cc1cc(=O)[nH]c(=O)n1[C@@H]1O[C@H](COP(=O)(O)O)[C@@H](O)[C@H]1O`, the affinity in series [2], expressed as Ki, was 62 µM. For the same compound, the half-life in series [4] was 5 h.
For the compound `[N-]=[N+]=Nc1cc(=O)[nH]c(=O)n1[C@@H]1O[C@H](CO)[C@@H](O)[C@H]1O`, the IC50 in the series on CHO was over 1500 µM; in the series with Plasmodium falciparum [1] it was 1230 µM.
The corresponding values for `CNc1cc(=O)[nH]c(=O)n1[C@@H]1O[C@H](CO)[C@@H](O)[C@H]1O` are 71.9 µM and 28.5 µM.
For `CN(C)c1cc(=O)[nH]c(=O)n1[C@@H]1O[C@H](CO)[C@@H](O)[C@H]1O`, in that order: 68.3 µM and 31.7 µM.
Turning to `[N-]=[N+]=Nc1cc(=O)[nH]c(=O)n1[C@@H]1O[C@H](COP(=O)(O)O)[C@@H](O)[C@H]1O`, the KI in series [5] was 0.63 µM; with Plasmodium falciparum [7], 7.3 µM. Moreover, the Kinact in series [5] was 61.2 h⁻¹; with Plasmodium falciparum [7], 0.35 h⁻¹. In addition, the Ki in series [6] was 0.19 µM; in series [3], 2 µM.
`Nc1cc(=O)[nH]c(=O)n1[C@@H]1O[C@H](CO)[C@@H](O)[C@H]1O`: the IC50 with CHO and with Plasmodium falciparum [1] was over 1500 µM each time.
As for `Cc1cc(=O)[nH]c(=O)n1[C@@H]1O[C@H](CO)[C@@H](O)[C@H]1O`, the IC50 in the series on CHO was over 1160 µM; in the series with Plasmodium falciparum [1], 530 µM.
